Active and inactive are the calls of the source. No cut-off for these calls is given here.
Legend:
Toxoplasma gondii [1] = assay: Antimicrobial activity against Toxoplasma gondii […] infected in african green monkey BSC1 cells assessed as parasite invasion at 100 uM after 90 mins by microscopy relative to control
Plasmodium falciparum [2] = assay: Binding affinity to Plasmodium falciparum PF14_0075 at 2.5 mM by LC/MS/MS analysis
Outline: (§1)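 P. falciparum parasite lysate was incubated with agarose-immobilized inhibitor and washed extensively. Retained proteins were eluted with urea, resolved by SDS-PAGE and identified by LC/MS/MS. In a competition arm, free inhibitor (2.5 mM) was added to the lysate before incubation with the beads under identical conditions.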

Plasmodium falciparum [3] = assay: Binding affinity to Plasmodium falciparum PFL1170w at 2.5 mM by LC/MS/MS analysis
Outline: as §1

Plasmodium falciparum [4] = assay: Antimicrobial activity against Plasmodium falciparum schizonts infected in human erythrocytes assessed as minimal effect on parasite cell cycle at 450 nM treated 12 hrs after release of ring stage by microscopy
Plasmodium falciparum [5] = assay: Binding affinity to Plasmodium falciparum PF14_0102 at 2.5 mM by LC/MS/MS analysis
Outline: as §1

Toxoplasma gondii [6] = assay: Antimicrobial activity against Toxoplasma gondii […] infected in african green monkey BSC1 cells assessed as inhibition of parasite invasion at 1.56 uM after 48 hrs by microscopy relative to control; format: functional, organism-based; settings: BSC-1
Plasmodium falciparum [7] = assay: Binding affinity to Plasmodium falciparum PF10_0363 at 2.5 mM by LC/MS/MS analysis
Outline: as §1

[8] = Half life in BALB/c mouse 20 mg/kg single oral dose by LC/MS/MS analysis; settings: in vivo
Plasmodium falciparum [9] = assay: Antiplasmodial activity against multidrug-resistant Plasmodium falciparum Dd2 after 72 hrs by SYBR green assay; format: functional, organism-based; settings: Dd2, 72 h
Outline: (§2)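 Parasites grown in human O+ erythrocytes in RPMI with human serum and albumax. For the assay, serially diluted compounds were added to screening medium (RPMI, 4.16 mg/ml albumax) at 2.5% hematocrit and 0.3% parasitemia, then incubated 72 h in 93% N2/4% CO2/3% O2. DMSO served as baseline and uninfected erythrocytes as background. SYBR Green fluorescence was read at 520 nm to give EC50.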

Plasmodium falciparum [10] = assay: Binding affinity to Plasmodium falciparum PFC0720w at 2.5 mM by LC/MS/MS analysis
Outline: as §1

Plasmodium falciparum [11] = assay: Binding affinity to Plasmodium falciparum PF08_0003 at 2.5 mM by LC/MS/MS analysis
Outline: as §1

Plasmodium falciparum [12] = assay: Binding affinity to Plasmodium falciparum PFI0235w at 2.5 mM by LC/MS/MS analysis
Outline: as §1

Plasmodium falciparum [13] = assay: Binding affinity to Plasmodium falciparum PFE1155c at 2.5 mM by LC/MS/MS analysis
Outline: as §1

Plasmodium falciparum [14] = assay: Binding affinity to Plasmodium falciparum PFI1680w at 2.5 mM by LC/MS/MS analysis
Outline: as §1

Plasmodium falciparum [15] = assay: Binding affinity to Plasmodium falciparum PF14_0393 at 2.5 mM by LC/MS/MS analysis
Outline: as §1

Plasmodium falciparum [16] = assay: Binding affinity to Plasmodium falciparum PF14_0541 at 2.5 mM by LC/MS/MS analysis
Outline: as §1

Plasmodium falciparum [17] = assay: Binding affinity to Plasmodium falciparum PF13_0304 at 2.5 mM by LC/MS/MS analysis
Outline: as §1

Plasmodium falciparum [18] = assay: Antimicrobial activity against Plasmodium falciparum 3D7 schizonts infected in human erythrocytes assessed as effect on parasitemia at 225 to 450 nM after 32 hrs by microscopy
Plasmodium falciparum [19] = assay: Binding affinity to Plasmodium falciparum PFL0185c at 2.5 mM by LC/MS/MS analysis
Outline: as §1

Toxoplasma gondii [20] = assay: Antimicrobial activity against Toxoplasma gondii […] infected in african green monkey BSC1 cells assessed as parasite invasion at 12.5 uM after 48 hrs by microscopy relative to control; format: functional, BSC-1
Toxoplasma gondii [21] = assay: Antimicrobial activity against Toxoplasma gondii […] infected in african green monkey BSC1 cells assessed as parasite invasion at 6.25 uM after 48 hrs by microscopy relative to control; format: functional, BSC-1
Plasmodium falciparum [22] = assay: Antiplasmodial activity against chloroquine-resistant Plasmodium falciparum W2 after 72 hrs by SYBR green assay; format: functional, organism-based; settings: W2, 72 h
Outline: as §2

[23] = Plasma concentration in BALB/c mouse at 20 mg/kg single oral dose after 24 hrs by LC/MS/MS analysis
Plasmodium falciparum [24] = assay: Binding affinity to Plasmodium falciparum PF14_0096 at 2.5 mM by LC/MS/MS analysis
Outline: as §1

[25] = Inhibition of GST-fused Plasmodium falciparum recombinant CDPK5 expressed in Escherichia coli Rosetta 2 assessed as inhibition of [gamma-33P]ATP incorporation into substrate peptide by scintillation counting
Plasmodium falciparum [26] = assay: Binding affinity to Plasmodium falciparum PF14_0359 at 2.5 mM by LC/MS/MS analysis
Outline: as §1

[27] = Cytotoxicity against human HuH7 cells after 72 hrs by Cell Titer Glo assay; format: cell-based, Huh-7; settings: read-out: ED50
Outline: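 Cells seeded at 250 per well in DMEM with 5% fetal bovine serum. Compound added the next day, followed by 72 h culture to match the parasite proliferation assay. Viability read by Cell Titer Glo luminescence.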

[28] = Cytotoxicity against human HeLa cells after 72 hrs by Cell Titer Glo assay; format: cell-based; settings: read-out: ED50
Outline: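 Cells were seeded at 250 per well in DMEM with 5% FBS in 1,536-well plates, and compound was added the next day. Culture ran 72 h, matching the parasite proliferation assay. Viability was read by Cell Titer Glo luminescence, and EC50 was derived.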

Plasmodium falciparum [29] = assay: Antimicrobial activity against Plasmodium falciparum 3D7 schizonts infected in human erythrocytes assessed as effect on parasitemia at 225 to 450 nM after 48 hrs by microscopy
Plasmodium falciparum [30] = assay: Binding affinity to Plasmodium falciparum PF10_0268 at 2.5 mM by LC/MS/MS analysis
Outline: as §1

Plasmodium falciparum [31] = assay: Antimicrobial activity against Plasmodium falciparum 3D7 infected in human erythrocytes after 48 hrs by microscopy
Plasmodium falciparum [32] = assay: Binding affinity to Plasmodium falciparum PF14_0517 at 2.5 mM by LC/MS/MS analysis
Outline: as §1

Plasmodium falciparum [33] = assay: Upregulation of proteasome gene expression in Plasmodium falciparum at 460 nM after 48 hrs by microarray analysis; format: functional, organism-based
Outline: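 P. falciparum 3D7 was grown in human O+ erythrocytes. Heterogeneous, unsynchronized parasites were incubated with 460 nM compound for 24 or 48 h, then compared with untreated parasites on a full-genome microarray. Transcript changes were called by a statistical test.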

Plasmodium falciparum [34] = assay: Antiplasmodial activity against pyrimethamine-resistant Plasmodium falciparum HB3 after 72 hrs by SYBR green assay; format: functional, organism-based; settings: HB3, 72 h
Outline: as §2

Plasmodium falciparum [35] = assay: Binding affinity to Plasmodium falciparum CDPK1 at 2.5 mM by LC/MS/MS analysis
Outline: as §1

[36] = Cmax in BALB/c mouse at 20 mg/kg single oral dose after 24 hrs by LC/MS/MS analysis; settings: in vivo

**Q.** Which Activity (Toxoplasma gondii [1]) does the source give for `N[C@H]1CC[C@H](Nc2nc(Nc3ccc(C(=O)N4CCCCC4)cc3)c3ncn(-c4cccc(F)c4)c3n2)CC1` [PURFALCAMINE] here?
**A.** Its Activity is “<=20%”.

**Q.** And the Activity (Plasmodium falciparum [2])?
**A.** The Activity was “inactive”.

**Q.** And the Activity (Plasmodium falciparum [3])?
**A.** Its Activity is “inactive”.

**Q.** What about the Activity (Plasmodium falciparum [4]) of the same compound?
**A.** Its Activity is “Active”.

**Q.** And the Activity (Plasmodium falciparum [5])?
**A.** Its Activity is “inactive”.

**Q.** And the inhibition (Toxoplasma gondii [6])?
**A.** Its inhibition is “inactive”.

**Q.** What about the Activity (Plasmodium falciparum [7]) of the same compound?
**A.** Its Activity is “inactive”.

**Q.** What about the half-life [8] of the same compound?
**A.** Its half-life is 3.1 h.

**Q.** And the EC50 (Plasmodium falciparum [9])?
**A.** Its EC50 is 0.259 µM.

**Q.** What about the Activity (Plasmodium falciparum [10]) of the same compound?
**A.** The Activity was “inactive”.

**Q.** And the Activity (Plasmodium falciparum [11])?
**A.** Its Activity is “inactive”.

**Q.** And the Activity (Plasmodium falciparum [12])?
**A.** Its Activity is “inactive”.

**Q.** And the Activity (Plasmodium falciparum [13])?
**A.** The Activity was “inactive”.

**Q.** What about the Activity (Plasmodium falciparum [14]) of the same compound?
**A.** Its Activity is “inactive”.

**Q.** And the Activity (Plasmodium falciparum [15])?
**A.** Its Activity is “inactive”.

**Q.** And the Activity (Plasmodium falciparum [16])?
**A.** The Activity was “inactive”.

**Q.** What about the Activity (Plasmodium falciparum [17]) of the same compound?
**A.** Its Activity is “inactive”.

**Q.** What about the inhibition (Plasmodium falciparum [18]) of the same compound?
**A.** Its inhibition is “inactive”.

**Q.** And the Activity (Plasmodium falciparum [19])?
**A.** Its Activity is “inactive”.

**Q.** And the Activity (Toxoplasma gondii [20])?
**A.** Its Activity is 20%.

**Q.** And the Activity (Toxoplasma gondii [21])?
**A.** Its Activity is 20%.

**Q.** And the EC50 (Plasmodium falciparum [22])?
**A.** The EC50 was 0.179 µM.

**Q.** And the concentration at 24 h [23]?
**A.** Its concentration at 24 h is 0.023 µM.

**Q.** What about the Activity (Plasmodium falciparum [24]) of the same compound?
**A.** Its Activity is “inactive”.

**Q.** What about the IC50 [25] of the same compound?
**A.** Its IC50 is > 3.5 µM.

**Q.** What about the Activity (Plasmodium falciparum [26]) of the same compound?
**A.** The Activity was “inactive”.

**Q.** And the CC50 at 72 h [27]?
**A.** The CC50 at 72 h was 5.48 µM.

**Q.** What about the CC50 at 72 h [28] of the same compound?
**A.** The CC50 at 72 h was 7.03 µM.

**Q.** What about the Activity (Plasmodium falciparum [29]) of the same compound?
**A.** Its Activity is “Active”.

**Q.** What about the Activity (Plasmodium falciparum [30]) of the same compound?
**A.** The Activity was “inactive”.

**Q.** What about the EC90 (Plasmodium falciparum [31]; Plasmodium falciparum 3D7) of the same compound?
**A.** The EC90 was 0.414 µM.

**Q.** And the EC50 (Plasmodium falciparum [31]; Plasmodium falciparum 3D7, 48 h)?
**A.** The EC50 was 0.23 µM.

**Q.** And the Activity (Plasmodium falciparum [32])?
**A.** The Activity was “inactive”.

**Q.** What about the Activity (Plasmodium falciparum [33]) of the same compound?
**A.** Its Activity is “Active”.

**Q.** What about the EC50 (Plasmodium falciparum [34]) of the same compound?
**A.** The EC50 was 0.178 µM.

**Q.** What about the Activity (Plasmodium falciparum [35]) of the same compound?
**A.** The Activity was “Active”.

**Q.** What about the Cmax [36] of the same compound?
**A.** The Cmax was 2.6 µM.
